# From PubChem
# M4 antag – CHRM4 antagonism in calcium assay | CHO-hM4 cells, ACh EC80, Fluo-8 calcium fluorescence | inhibition, % at 3 µM | 0.73% of 360,000 active;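 active = inhibition above its plate's cutoff, the mean inhibition of sample wells plus 3 SD, cut at about 27% in these data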
# Target sequence (P08173 whole entry, looked up): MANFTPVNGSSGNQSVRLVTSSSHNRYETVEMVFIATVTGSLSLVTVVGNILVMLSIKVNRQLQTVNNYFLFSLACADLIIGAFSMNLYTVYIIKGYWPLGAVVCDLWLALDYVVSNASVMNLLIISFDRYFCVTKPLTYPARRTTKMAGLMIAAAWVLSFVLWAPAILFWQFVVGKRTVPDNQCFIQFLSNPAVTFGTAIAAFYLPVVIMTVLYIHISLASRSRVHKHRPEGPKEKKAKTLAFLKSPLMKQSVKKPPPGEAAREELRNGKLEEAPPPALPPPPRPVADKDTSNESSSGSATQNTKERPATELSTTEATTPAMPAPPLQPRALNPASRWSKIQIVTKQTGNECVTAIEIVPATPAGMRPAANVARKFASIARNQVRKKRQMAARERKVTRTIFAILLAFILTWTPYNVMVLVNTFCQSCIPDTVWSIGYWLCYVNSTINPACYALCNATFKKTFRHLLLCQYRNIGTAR
# M4 ag – CHRM4 agonism in calcium assay | P08173 | CHO-K1 hM4/Gqi5, Fluo-8 calcium fluorescence; vehicle 0%, full acetylcholine response 100% | activation, % at 3 µM | 0.14% of 360,000 active | AID 624127;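 active = activation above the run mean over all test wells plus 3 SD, cut at about 32% in these data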;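 note: peak over basal fluorescence ratio per well then scaled between controls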
# TAAR1 antag – human TAAR1 antagonism; Q96RJ0; CHO RD-HGA16 TAAR1, Fluo-8 calcium fluorescence, antagonist; inhibition, % at 3 µM; 1.5% of 360,000 active; AID 624466;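 active = inhibition above a per-plate cutoff, the mean inhibition of test compounds on that plate plus 3 SD, cut at about 49% in these data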
#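 test system = CHO RD-HGA16 cells bearing hTAAR1 | replication = singlicate | controls = DMSO-only wells and EC80 β-PEA-stimulated wells | reagent = EC80 β-phenethylamine stimulus | read-out basis = percent inhibition of PEA-evoked calcium signal, max/basal emission ratio | schedule = seeding 17-24 h prior, 75-min 37 °C, 30-min RT dye loading | signal = kinetic Fluo-8 calcium fluorescence measurement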
# TAAR1 ag – human TAAR1 agonism. 0.99% of 360,000 active. Q96RJ0. activation, % at 3 µM. CHO RD-HGA16 TAAR1, Fluo-8 calcium fluorescence; vehicle wells 0%, saturating PEA agonist 100%;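 active = activation above the mean activation of all test compounds in the run plus 3 SD, cut at about 38% in these data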
#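 Assay system: CHO-derived RD-HGA16 cells with stable Gα16 and human TAAR1; timing: 17-24 h seeding, 75 min 37 °C dye, 30 min RT; read-out: % activation from peak over basal fluorescence ratio, DMSO-to-PEA scaled; measured by: kinetic Fluo-8 calcium fluorescence; benchmarks: low control DMSO, high control PEA (EC100); doses: 3 µM single concentration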
# CHRM4 PAM – positive allosteric modulators of human muscarinic M4 receptor; CHO-K1 hM4/Gqi5, Fluo-8 calcium fluorescence, ACh EC20; 0% = ACh EC20, 100% = maximal ACh; activation, % at 3 µM; 0.4% of 360,000 active; AID 624126;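 active = activation above its plate's cutoff, the mean activation of sample wells plus 3 SD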
# Hits are given with their value; – = inactive; · = no result given. The list is not random: actives were taken first. Their share in the collection is about 3%.
SMILES,M4 antag,M4 ag,TAAR1 antag,TAAR1 ag,CHRM4 PAM
CCc1cc2c(COC(=O)CCNS(=O)(=O)c3cccc(C(F)(F)F)c3)cc(=O)oc2cc1O,–,–,53,–,–
CN1CCN(CCCN2c3ccccc3Sc3ccc(Cl)cc32)CC1,–,–,–,–,–
O=C(Nc1cccc(O)c1)c1ccc(NC(=O)c2cccs2)cc1,–,–,52,–,–
O=C(NNC(=O)c1ccc([N+](=O)[O-])cc1)c1ccc(Br)cc1,–,–,–,–,–
CC(C)Nc1nc(Nc2ccc(F)cc2)c2sccc2n1,–,–,–,–,–
COC(=O)c1ccc2nc(-c3ccc(OC)c(OC)c3)c(Cc3ccccc3C(F)(F)F)n2c1,·,·,–,–,·
OC1CC2CCC(C1)N2CCCN1c2ccccc2Sc2ccc(Cl)cc21 (stereo unspecified),36.6,–,–,–,–
CCNC(=O)C1(C)CCCN(C(=O)c2cc(-c3ccccc3)cs2)C1 (stereo unspecified),–,–,–,–,–
CN(C)C(=S)NC(=O)C(c1ccccc1)c1ccccc1,–,–,–,–,–
O=C1NC[C@H](c2ccccc2)OC(=O)[C@@H](Cc2ccc(F)cc2)CC/C=C/C[C@H]1CC(=O)N(CCO)Cc1ccccc1,–,–,71,–,–
CNCC/C=C1/c2ccccc2CSc2ccccc21,43,–,–,–,–
O=C(Nc1cccc(S(=O)(=O)N2CCCCC2)c1)c1ccc2c(=O)n3c(nc2c1)CCCCC3,–,–,61,–,–
O=C(COc1c(F)c(F)c(C(F)(F)F)c(F)c1F)Nc1ccc(N2CCOCC2)c(Cl)c1,–,–,–,–,–
CCOC(=O)c1ccc(N2CCN(c3ccccc3F)CC2)c(NC(=O)Nc2ccccc2)c1,36.3,–,–,–,–
O=C(O)C1CCCN1S(=O)(=O)c1cccc(S(=O)(=O)N2CCCC2C(=O)O)c1 (stereo unspecified),32,–,–,–,–
CCN(CC(=O)Nc1c(F)cccc1F)C(=O)/C=C/c1ccc(OCC#N)c(OC)c1,–,–,–,–,29
CCOC(=O)Cn1nc(-c2ccccc2)c2cnc3ccc(C)cc3c21,–,–,49.3,–,–
Cc1ccccc1-c1cc(C(=O)NCc2cccc(C(F)(F)F)c2)nn1CC1CC(c2cccc([N+](=O)[O-])c2)=NO1 (stereo unspecified),–,–,–,–,–
COc1cc2nc(CN3CCN(S(=O)(=O)c4ccccc4[N+](=O)[O-])CC3)[nH]c(=O)c2cc1OC,–,–,–,–,–
Cc1cccc2cc3c(N)c(C(=O)Nc4ccc(N5CCOCC5)cc4)sc3nc12,–,–,–,–,–
CC(NC(=O)CSc1nnc(CC(=O)Nc2ccc(Cl)c(Cl)c2)n1C)c1ccccc1 (stereo unspecified),–,–,–,42,–
Cc1[nH][nH]c(=O)c1C(c1ccc(-c2ccc(Cl)c(Cl)c2)o1)c1c(C)[nH][nH]c1=O,–,–,104.7,–,–
COC(=O)[C@@]12C[C@@H](CC(=O)NCC34CC5CC(CC(C5)C3)C4)C(=O)N(CCc3ccc(OC)c(OC)c3)C1=CCC(C)(C)C2,–,–,–,–,–
O=C(NCCc1ccccc1)Nc1nnc([C@@H]2C[C@H](O)[C@@H](CO)O2)s1,–,–,–,–,–
CN(C(=O)COC(=O)CSc1ccc([N+](=O)[O-])cc1)c1ccccc1,–,–,51,–,–
SMILES,M4 antag,M4 ag,TAAR1 antag,TAAR1 ag,CHRM4 PAM
CN(CCO)c1cc(Sc2nc3ccccc3s2)c2nonc2c1[N+](=O)[O-],93,–,–,–,–
CCC(Oc1ccccc1)C(=O)NCc1ccc(S(N)(=O)=O)cc1 (stereo unspecified),–,–,–,–,20
CC(C)(C)OC(=O)N1CCCC(C(=O)Nc2ccc(C(=O)NC3CC3)cc2)C1 (stereo unspecified),–,–,–,–,–
O=C(NCCc1c[nH]c2ccccc12)c1ccc([N+](=O)[O-])o1,–,–,–,–,–
C#CC[N+](C)(C)CCCCCCCCCC,–,–,–,–,–
C=C1CCCC2OC(CC3=CC4/C(C)=C/CC(C)CC(/C=C(\C)C(O)C5CC(O)C(O)C(CCC(O)/C=C/C(C)=C/CCC6=NCCC(C3)C64C)O5)OC(=O)CC3OC(C(O)C1)C(O)C3O)CC(O)C2O (stereo unspecified),–,–,–,–,–
CN(C)c1ccc(C(=O)NCC2CCN(C(=O)C(=O)c3cccs3)CC2)cc1,·,·,–,–,·
CCN1C(=O)N(C(C)=O)[C@@H]2C[C@H](C(=O)N3CCCC3)[C@H](C)[C@H](c3ccccc3)C[C@@H]21,·,·,–,–,·
